For data set [1], the system named is Plasmodium falciparum. The data set can be described thus: Antiplasmodial activity against asexual stage of chloroquine-sensitive Plasmodium falciparum D6 infected in human erythrocytes assessed as reduction in parasite growth incubated for 72 hrs by SYBR green 1 staining based assay. The conditions noted are these: D6, Erythrocyte. The class given is functional, organism-based. In outline: (§1)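 P. falciparum grown in human erythrocytes at 2% hematocrit in RPMI 1640 with 0.5% Albumax II, hypoxanthine and gentamicin. Assay run at 0.2% parasitemia, 2% hematocrit, triplicate, 72 h at 37 °C under low oxygen. Starting range 2.5–2500 nM, adjusted as needed. SYBR Green I lysis buffer added for 1 h in the dark, fluorescence read at ex 497/em 520 nm. IC50 by nonlinear regression against drug-free controls.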

The subject of data set [2] is Plasmodium falciparum. The experiment in a line: Antiplasmodial activity against asexual blood stage of multidrug-resistant Plasmodium falciparum Dd2 infected in human erythrocytes assessed as reduction in parasite growth incubated for 72 hrs by SYBR green 1 staining based assay. The class given is functional, organism-based. The conditions noted are these: Dd2, Erythrocyte. In outline:
as §1

In data set [3] the test system is Plasmodium falciparum. The data set can be described thus: Antiplasmodial activity against asexual blood stage of multidrug-resistant Plasmodium falciparum 7G8 infected in human erythrocytes assessed as reduction in parasite growth incubated for 72 hrs by SYBR green 1 staining based assay. The class given is functional, organism-based. The conditions noted are these: 7G8, Erythrocyte. In outline: as §1

For data set [4], the system named is Plasmodium falciparum. The experiment in a line: Antiplasmodial activity against asexual blood stage of multidrug-resistant Plasmodium falciparum TM90C2B infected in human erythrocytes assessed as reduction in parasite growth incubated for 72 hrs by SYBR green 1 staining based assay. The class given is functional, organism-based. The conditions noted are these: Erythrocyte.

For data set [5], the system named is HepG2. The experiment in a line: Cytotoxicity against human HepG2 cells assessed as reduction in cell viability measured for 48 hrs by MTT assay. The class given is cell-based. The conditions noted are these: HepG2, 48 h.
Data set [6] relates to Plasmodium yoelii. The experiment in a line: Antimalarial activity against blood stage Plasmodium yoelii infected in CF1 mouse assessed as reduction in parasitemia at 5 mg/kg, po administered once daily for 4 days and measured on day 5 by Giemsa staining based microscopic analysis relative to control. The class given is functional. More on the design: scale not given: the % may be the effect or the level left. The conditions noted are these: time 4 day. In outline:
(§2)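 Female CF1 mice, 7–8 weeks old, about 30 g, n = 4 per group. Infected iv with 2.5 × 104 P. yoelii (Kenya strain) parasitized erythrocytes from a donor mouse. Dosed orally in PEG-400, 5 or 25 mg/kg once daily for 4 days, starting the day after inoculation. Giemsa-stained tail-vein blood films read the day after the last dose, then weekly to day 28. Parasitemia taken relative to vehicle controls.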

In data set [7] the test system is Plasmodium yoelii. The experiment in a line: Antimalarial activity against blood stage Plasmodium yoelii infected in CF1 mouse assessed as reduction in parasitemia at 25 mg/kg, po administered once daily for 4 days and measured on day 5 by Giemsa staining based microscopic analysis relative to control. More on the design: scale not given: the % may be the effect or the level left. The class given is functional. To be noted: time 4 day. In outline: as §2

Data set [8] has as its system Plasmodium yoelii. The data set can be described thus: Antimalarial activity against blood stage Plasmodium yoelii infected in CF1 mouse assessed as reduction in parasitemia administered orally once daily for 4 days and measured for 28 days by Giemsa staining based microscopic analysis. The class given is functional. To be noted: po, 96 h, time 4 day. In outline: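 Female CF1 mice, 7–8 weeks old, about 30 g, n = 4 per group. Dosed orally in PEG-400, 5 or 25 mg/kg once daily for 4 days, starting the day after inoculation. Giemsa-stained tail-vein blood films read the day after the last dose, then weekly to day 28. Parasitemia taken relative to vehicle controls.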

The nature of data set [9]: Toxicity in CF-1 mouse infected with blood stage Plasmodium yoelii assessed as reduction in body weight at 5 to 25 mg/kg, po administered once daily for 4 days and measured for 28 days. The conditions noted are these: in vivo, 96 h, dose 5-25 mg/kg, time 4 day. The class given is organism-based. In outline: (§3)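 CF1 mice infected with P. yoelii and given oral doses of 5 or 25 mg/kg in PEG-400 once daily for 4 days. Checked daily for mortality, morbidity and signs of toxicity. Body weight, grooming, posture and locomotion monitored over the study, to day 28. Compared with the vehicle control group.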

The nature of data set [10]: Toxicity in CF-1 mouse infected with blood stage Plasmodium yoelii assessed as behavioral changes at 5 to 25 mg/kg, po administered once daily for 4 days and measured for 28 days. The class given is organism-based. To be noted: in vivo, 96 h, dose 5-25 mg/kg, time 4 day. In outline:
as §3

The nature of data set [11]: Therapeutic index, ratio of IC50 for cytotoxicity against human HepG2 cells to IC50 for antiplasmodial activity against asexual blood stage of chloroquine-sensitive Plasmodium falciparum D6 infected in human erythrocytes.

As for `CCCCCc1cc(/C=C2\N=C(c3ccc(Cc4ccc(OC)cc4)[nH]3)C=C2OC)[nH]c1C.Cl`, the IC50 in data set [1] stood at 2.4 nM; in [2], 3.2 nM; in [3] it was 5.6 nM; in [4] it was 2.3 nM; in data set [5], 2640 nM. Also, the Activity is 60% in [6], 100% in [7], “Non-Toxic” in [9] and “Non-Toxic” in [10]. In addition, the ED50 in data set [8] worked out at 3.6 mg/kg/day. The ED90 in data set [8] is 18 mg/kg/day. Further, in [11], the selectivity ratio was 1100.

Take `COC1=CC2=N/C1=C\NCC/C=C/CCCCCCCCc1ccc2[nH]1.Cl`: the IC50 in data set [1] amounted to 22 nM; in data set [2], 16 nM; in data set [4], 13 nM; in data set [5], 29400 nM. For the same compound, the Activity in data set [6] is reported as 0%; in data set [7], 100%; in data set [9] it was “Non-Toxic”; in [10], “Non-Toxic”. The ED50 in [8] came to 15 mg/kg/day. The ED90 in data set [8] amounted to 16 mg/kg/day. Besides, in data set [11], the selectivity ratio was 1340.

For `CCCCCCCc1cc(/C=C2\N=C(c3ccc(Cc4ccc(O)cc4)[nH]3)C=C2OC)[nH]c1C.Cl`, the IC50 in data set [1] was determined as 48 nM; in data set [2], 54 nM; in data set [3], 44 nM; in data set [4], 40 nM; in [5], 9240 nM. The Activity in data set [6] is listed as 25%; in data set [7] it was 37%; in data set [9], “Non-Toxic”; in data set [10], “Non-Toxic”. In addition, in data set [11], the selectivity ratio amounted to 192.

On to `CCCCc1cc(/C=C2\N=C(c3ccc[nH]3)C=C2OC)[nH]c1C.Cl`, for which the IC50 in data set [1] amounted to 11 nM; in [2], 5.6 nM; in data set [3], 8.7 nM; in data set [4], 8.5 nM; in data set [5], 3320 nM. The Activity in data set [6] was 67%; in data set [7], 100%; in [9], “Non-Toxic”; in data set [10], “Non-Toxic”. Also, in data set [8], the ED50 came to 2.5 mg/kg/day. Also, the ED90 in data set [8] was determined as 8.5 mg/kg/day. Besides, the selectivity ratio in data set [11] was 301.

For the compound `O=C1C(O)=C([C@H]2CC[C@H](c3ccc(Cl)cc3)CC2)C(=O)c2ccccc21` [ATOVAQUONE], the IC50 in [1] is 0.1 nM; in data set [3], 0.2 nM.

In the case of `COC1=CC(c2ccc[nH]2)=N/C1=C\c1cc(CCCCC(C)C)c(C)[nH]1.Cl`, the IC50 in data set [1] is 4.1 nM; in data set [2] it was 2.1 nM; in data set [3], 2.1 nM; in data set [4], 2.6 nM; in data set [5] it was 1490 nM. The Activity in data set [6] is reported as 65%; in data set [7] it was 100%; in [9], “Non-Toxic”; in [10], “Non-Toxic”. Further, the ED50 in data set [8] turned out to be 2.7 mg/kg/day. The ED90 in [8] worked out at 5.9 mg/kg/day. Moreover, the selectivity ratio in data set [11] amounted to 363.

Turning to `CCCCCCCc1cc(/C=C2\N=C(c3ccc[nH]3)C=C2OC)[nH]c1C.Cl`, the IC50 in data set [1] worked out at 4.2 nM; in data set [2], 4.5 nM; in [3] it was 4.1 nM; in data set [4], 2.5 nM; in data set [5] it was 1350 nM. Moreover, the Activity in data set [6] is listed as 89%; in data set [7], 100%; in data set [9], “Non-Toxic”; in data set [10] it was “Non-Toxic”. In addition, in data set [8], the ED50 was determined as 2.6 mg/kg/day. Moreover, the ED90 in data set [8] stood at 9.2 mg/kg/day. Besides, the selectivity ratio in data set [11] was 320.

As for `CCCCCc1cc(/C=C2\N=C(c3ccc(Cc4ccc(O)cc4)[nH]3)C=C2OC)[nH]c1C.Cl`, the IC50 was found to be 16 nM in data set [1]; 28 nM in data set [2]; 27 nM in data set [3]; 29 nM in data set [4]; 7020 nM in data set [5]. The Activity in data set [6] is listed as 0%; in data set [7] it was 0%; in [9] it was “Non-Toxic”; in data set [10] it was “Non-Toxic”. In addition, the selectivity ratio in [11] was found to be 439.

Turning to `CCN(CC)CCCC(C)Nc1ccnc2cc(Cl)ccc12` (stereo unspecified) [CHLOROQUINE], the Activity in data set [6] and in [7] was 100% in each case.

As for `CCCCCc1cc(/C=C2\N=C(c3ccc[nH]3)C=C2OC)[nH]c1C.Cl`, the 50% inhibitory concentration (IC50) in data set [1] was 8 nM; in data set [2], 7.3 nM; in data set [3] it was 9.2 nM; in [4] it was 8.8 nM; in data set [5], 1070 nM. In addition, the Activity in [6] is 63%; in data set [7] it was 100%; in [9] it was “Non-Toxic”; in data set [10] it was “Non-Toxic”. In addition, the ED50 in [8] was 3.7 mg/kg/day. Besides, the ED90 in data set [8] came to 17 mg/kg/day. Further, the selectivity ratio in data set [11] turned out to be 134.

For `CCCCc1cc(/C=C2\N=C(c3ccc(Cc4ccc(O)cc4)[nH]3)C=C2OC)[nH]c1C.Cl`, the half-inhibitory concentration (IC50) in [1] worked out at 12 nM; in data set [2], 12 nM; in [3], 16 nM; in data set [4], 17 nM; in [5], 8880 nM. The Activity is recorded as 0% in data set [6], 6% in data set [7], “Non-Toxic” in [9] and “Non-Toxic” in [10]. In addition, the selectivity ratio in data set [11] amounted to 740.

`CCCCCCc1cc(/C=C2\N=C(c3ccc[nH]3)C=C2OC)[nH]c1C.Cl`: the IC50 in [1] worked out at 5.9 nM; in data set [2] it was 3.4 nM; in data set [3], 3.6 nM; in [4], 4.6 nM; in data set [5] it was 2420 nM. In addition, the Activity was 70% in [6], 100% in [7], “Non-Toxic” in [9] and “Non-Toxic” in data set [10]. Moreover, in data set [8], the ED50 was 1.5 mg/kg/day. The ED90 in data set [8] was found to be 4.8 mg/kg/day. In data set [11], the selectivity ratio is 410.

As for `C=CCCCCCCCCc1ccc(C2=N/C(=C\NCCC=C)C(OC)=C2)[nH]1.Cl`, the half-maximal inhibitory concentration (IC50) was determined as 8.9 nM in [1], 6.5 nM in data set [2], 2.6 nM in data set [4] and 1600 nM in data set [5]. Moreover, the Activity in data set [6] is 0%; in [7], 42%; in [9], “Non-Toxic”; in data set [10], “Non-Toxic”. Also, in data set [11], the selectivity ratio amounted to 180.

In the case of `CCCCCCc1cc(/C=C2\N=C(c3ccc(Cc4ccc(O)cc4)[nH]3)C=C2OC)[nH]c1C.Cl`, the IC50 in data set [1] came out at 9 nM; in data set [2] it was 11 nM; in [3], 13 nM; in data set [4], 12 nM; in data set [5], 9930 nM. The Activity in [6] is listed as 0%; in [7] it was 9%; in data set [9] it was “Non-Toxic”; in data set [10], “Non-Toxic”. Besides, the selectivity ratio in data set [11] was 1100.
